{"source": "ChEMBL document CHEMBL1122996", "about": "“Interactions of apomorphine with serum and tissue proteins” (J Med Chem, 1985)", "key": {"Mus musculus [1]": {"species": "Mus musculus", "experiment": "Radio activity accumulation in forebrain without striatum (Excreatable reactivity) on day 1", "assay_type": "functional", "method_in_brief": "(§1)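 Male CD-1 mice (~35 g, n=10 per group) given apomorphine 30 mg/kg fortified with [3H]-apomorphine (0.153 mCi/kg) ip, either once or daily for 14 days. Sampled 24 h after the last dose: plasma from infraorbital sinus (extractable and nonextractable radioactivity) and brain regions (striatum, cerebellum, forebrain without striatum). Radioactivity expressed as µg apomorphine equivalent per mL or per g […].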"}, "Mus musculus [2]": {"species": "Mus musculus", "experiment": "Radio activity of [3H]-l in mice GI tract with its contents on day 1", "assay_type": "functional, Gastrointestinal tract", "method_in_brief": "(§2)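 Male CD-1 mice (~35 g, n=10 per group) received apomorphine 30 mg/kg with [3H]-apomorphine (0.153 mCi/kg) ip, once or daily for 14 days. Killed 24 h after the last dose; GI tract (with contents or washed with distilled water), liver and kidney (rinsed of blood) and skeletal tissue taken. Radioactivity given as % of total dose; skeletal tissue as % dose/g wet weight.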"}, "Mus musculus [3]": {"species": "Mus musculus", "experiment": "Ratio of accumulation of radioactivity from 14 to 1 day in striatum", "assay_type": "functional", "method_in_brief": "(§3)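 Male CD-1 mice (~35 g, 10 per group) received 1 at 30 mg/kg ip with [³H]-1 (0.153 mCi/kg), once or daily for 14 days, with free access to food and water. At 24 h after the last dose, plasma (infraorbital sinus), brain regions, kidney, liver and GI tract were taken for radioactivity counting. The accumulation ratio is radioactivity after 14 doses divided by radioactivity after 1 dose.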"}, "Mus musculus [4]": {"species": "Mus musculus", "experiment": "Radio activity accumulation in extractable reactivity in plasma brain (Excreatable reactivity) on 14 days", "assay_type": "functional", "method_in_brief": "as §1"}, "Mus musculus [5]": {"species": "Mus musculus", "experiment": "Radio activity of [3H]-l in washed mice GI tract on 14 days", "assay_type": "functional, Gastrointestinal tract", "method_in_brief": "as §2"}, "Mus musculus [6]": {"species": "Mus musculus", "experiment": "Radio activity covalently bound to plasma of mouse brain", "assay_type": "functional", "method_in_brief": "(§4)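 Male CD-1 mice (~35 g, n=10) given apomorphine 30 mg/kg with [3H]-apomorphine (0.153 mCi/kg) ip daily for 14 days, killed 24 h after the last dose. Plasma from infraorbital sinus; brain split into striatum, cerebellum, forebrain without striatum. Protein-bound radioactivity expressed as µg/g protein (albumin equivalent; plasma µg/mL) and as % of total tissue radioactivity.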"}, "Albumin [7]": {"molecular_target": "T1, Albumin (Bos taurus, UniProt P02769)", "T1 sequence (P02769 whole entry)": "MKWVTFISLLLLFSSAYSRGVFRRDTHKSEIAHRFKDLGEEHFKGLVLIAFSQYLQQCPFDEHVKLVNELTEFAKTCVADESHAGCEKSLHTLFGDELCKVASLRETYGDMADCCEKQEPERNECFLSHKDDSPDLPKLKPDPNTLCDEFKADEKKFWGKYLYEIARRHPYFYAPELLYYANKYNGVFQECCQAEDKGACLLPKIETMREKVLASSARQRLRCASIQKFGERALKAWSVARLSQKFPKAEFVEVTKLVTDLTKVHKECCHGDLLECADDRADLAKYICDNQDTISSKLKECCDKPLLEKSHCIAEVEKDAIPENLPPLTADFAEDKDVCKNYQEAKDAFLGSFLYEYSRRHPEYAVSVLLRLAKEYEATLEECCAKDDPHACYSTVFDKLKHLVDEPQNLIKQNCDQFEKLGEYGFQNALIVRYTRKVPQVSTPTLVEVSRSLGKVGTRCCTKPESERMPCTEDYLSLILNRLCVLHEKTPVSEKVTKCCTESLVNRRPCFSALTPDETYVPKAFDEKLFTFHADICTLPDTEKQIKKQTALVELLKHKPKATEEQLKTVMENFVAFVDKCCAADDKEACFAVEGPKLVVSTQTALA", "experiment": "Covalent binding of compound to serum albumin after 1 hr when the level of [8,9-3H2]-1is 2.0 dpm *10e6 expressed as mol of drug/mol of serum albumin", "conditions": "cattle", "method_in_brief": "(§5)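 BSA (32 mg) with 2 mg apomorphine HCl hemihydrate plus tritiated [8,9-3H2]apomorphine at the level stated, in pH 7.4 phosphate buffer, 2.1 mL total, incubated 1 h. Incubates were extracted twice with ethyl acetate. Protein-bound radioactivity was measured by LSC after one of three workups: perchloric acid precipitation with repeated trifluoroacetic acid-ethanol washes; Sephadex G-25 gel filtration in 1% sodium lauryl sulfate buffer; or 4-day dialysis.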"}, "Rattus norvegicus [8]": {"species": "Rattus norvegicus", "experiment": "Percentage binding to rat plasma proteins at 10.0 ug/mL concentration of the compound", "assay_type": "cell-free", "method_in_brief": "(§6)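 Plasma came from male Sprague-Dawley rats (~450 g, ether, vena cava blood, lithium heparin) or from six mature female swine (jugular catheter, heparinized). It was spiked with 1-HCl (10 ng–50 µg/mL) containing 0.5 mCi/mL [³H]-1. Samples were ultrafiltered as for human plasma, and the ultrafiltrate was analysed by HPLC peak-collection LSC. N = 4.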"}, "Homo sapiens [9]": {"species": "Homo sapiens", "experiment": "Percentage binding to human plasma proteins was determined by measuring HPLC peak with radiochemical detection at 1.0 micro g/ml concentration in plasma", "assay_type": "cell-free", "method_in_brief": "(§7)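 Fresh plasma from fasted healthy human volunteers was spiked with 1-HCl plus [³H]-1 tracer. It was incubated 10 min at 37 °C and ultrafiltered through YMT membranes (1000g, 5 min, 37 °C). Ultrafiltrate was acidified with pH 3.0 acetate buffer containing carrier 1-HCl, argon-flushed and frozen at -15 °C. Phenyl-column HPLC was read by peak-eluate collection LSC, UV peak area, or radiochemical detection. % bound was calculated from total vs ultrafiltrate using a plasma water fraction of 0.93.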"}, "Mus musculus [10]": {"species": "Mus musculus", "experiment": "Radio activity accumulation in plasma (Excreatable reactivity) on 14 days", "assay_type": "functional", "method_in_brief": "as §1"}, "Mus musculus [11]": {"species": "Mus musculus", "experiment": "Ratio of accumulation of radioactivity from 14 to 1 day in skeletal tissue (%dose/g of wet wt)", "assay_type": "functional", "method_in_brief": "as §3"}, "Sus scrofa [12]": {"species": "Sus scrofa", "experiment": "Percentage binding to swine plasma proteins a t0.01 ug/mL concentration of the compound", "assay_type": "cell-free", "method_in_brief": "as §6"}, "Homo sapiens [13]": {"species": "Homo sapiens", "experiment": "Percentage binding to human plasma proteins was determined by collecting HPLC eluate at 10.0 micro g/ml concentration of compound 1 in plasma", "assay_type": "cell-free", "method_in_brief": "as §7"}, "Mus musculus [14]": {"species": "Mus musculus", "experiment": "Radio activity accumulation in nonextractable radioactivity in striatum (Excreatable reactivity) on 14 days", "assay_type": "functional", "method_in_brief": "as §1"}, "Mus musculus [15]": {"species": "Mus musculus", "experiment": "Radio activity accumulation in forebrain without striatum (Excreatable reactivity) on 14 days", "assay_type": "functional", "method_in_brief": "as §1"}, "Homo sapiens [16]": {"species": "Homo sapiens", "experiment": "Percentage binding to human plasma proteins was determined by measuring HPLC peak at 0.10 micro g/ml concentration of compound 1 in plasma", "assay_type": "cell-free", "method_in_brief": "as §7"}, "Mus musculus [17]": {"species": "Mus musculus", "experiment": "Radio activity covalently bound to cerebellum of mouse brain", "assay_type": "functional", "method_in_brief": "as §4"}, "Mus musculus [18]": {"species": "Mus musculus", "experiment": "Radio activity accumulation in extractable reactivity in plasma (Excreatable reactivity) on day 1", "assay_type": "functional", "method_in_brief": "as §1"}, "Homo sapiens [19]": {"species": "Homo sapiens", "experiment": "Percentage binding to human plasma proteins was determined by collecting HPLC eluate at 0.01 micro g/ml concentration of compound 1 in plasma", "assay_type": "cell-free", "method_in_brief": "as §7"}, "Mus musculus [20]": {"species": "Mus musculus", "experiment": "Ratio of accumulation of radioactivity from 14 to 1 day in liver", "assay_type": "functional", "method_in_brief": "as §3"}, "Sus scrofa [21]": {"species": "Sus scrofa", "experiment": "Percentage binding to swine plasma proteins at 10.0 ug/mL concentration of the compound", "assay_type": "cell-free", "method_in_brief": "as §6"}, "Mus musculus [22]": {"species": "Mus musculus", "experiment": "Radio activity accumulation in cerebellum (Excreatable reactivity) on 14 days", "assay_type": "functional", "method_in_brief": "as §1"}, "Homo sapiens [23]": {"species": "Homo sapiens", "experiment": "Percentage binding to human plasma proteins was determined by measuring HPLC peak at 50.0 micro g/ml concentration in plasma", "assay_type": "cell-free", "method_in_brief": "as §7"}, "Mus musculus [24]": {"species": "Mus musculus", "experiment": "Radio activity in skeletal tissue(% dose/g of wet wt) contents on day 1", "assay_type": "functional", "method_in_brief": "as §2"}, "Mus musculus [25]": {"species": "Mus musculus", "experiment": "Radio activity of [3H]-l in mice kidney on day 1", "assay_type": "functional", "method_in_brief": "as §2"}, "Sus scrofa [26]": {"species": "Sus scrofa", "experiment": "Percentage binding to swine plasma proteins at 1.00 ug/mL concentration of the compound", "assay_type": "cell-free", "method_in_brief": "as §6"}, "Albumin [27]": {"molecular_target": "T1, Albumin", "experiment": "Covalent binding of compound to serum albumin after 1 hr when the level of [8,9-3H2]-1is 2.0 dpm *10e6", "conditions": "cattle", "method_in_brief": "as §5"}, "Mus musculus [28]": {"species": "Mus musculus", "experiment": "Radio activity of [3H]-l in washed mice GI tract on day 1", "assay_type": "functional, Gastrointestinal tract", "method_in_brief": "as §2"}, "Mus musculus [29]": {"species": "Mus musculus", "experiment": "Radio activity covalently bound to striatum of mouse brain", "assay_type": "functional", "method_in_brief": "as §4"}, "Mus musculus [30]": {"species": "Mus musculus", "experiment": "Percentage of covalently bound total in plasma of mouse", "assay_type": "functional", "method_in_brief": "as §4"}, "Rattus norvegicus [31]": {"species": "Rattus norvegicus", "experiment": "Percentage binding to rat plasma proteins at 50.0 ug/mL concentration of the compound", "assay_type": "cell-free", "method_in_brief": "as §6"}, "Albumin [32]": {"molecular_target": "T1, Albumin", "experiment": "Covalent binding of compound to serum albumin after 1 hr when the level of [8,9-3H2]-1is 2.2 dpm *10e6", "conditions": "cattle", "method_in_brief": "as §5"}, "Homo sapiens [33]": {"species": "Homo sapiens", "experiment": "Percentage binding to human plasma proteins was determined by collecting HPLC eluate at 0.10 micro g/ml concentration of compound 1 in plasma", "assay_type": "cell-free", "method_in_brief": "as §7"}, "Mus musculus [34]": {"species": "Mus musculus", "experiment": "Percentage of covalently bound total in cerebellum of mouse", "assay_type": "functional", "method_in_brief": "as §4"}, "Mus musculus [35]": {"species": "Mus musculus", "experiment": "Ratio of accumulation of radioactivity from 14 to 1 day in GI tract with its contents", "assay_type": "functional, Gastrointestinal tract", "method_in_brief": "as §3"}}, "note": "“And” between values parts separate entries of the source, which are not always exact repeats. Equal values may be shown once."}
{"compound": "CN1CCc2cccc3c2[C@H]1Cc1ccc(O)c(O)c1-3", "note": "[APOMORPHINE]", "values": [{"measurement": "Accumulation", "setting": "Mus musculus [1]", "result": 23.1, "unit": "µg/g"}, {"measurement": "Amount", "setting": "Mus musculus [2]", "result": 1.48, "unit": "%"}, {"measurement": "Ratio", "setting": "Mus musculus [3]", "result": 2.7}, {"measurement": "Accumulation", "setting": "Mus musculus [4]", "result": 1.42, "unit": "µg/mL"}, {"measurement": "Amount", "setting": "Mus musculus [5]", "result": 0.558, "unit": "%"}, {"measurement": "Binding", "setting": "Mus musculus [6]", "result": 0.68, "unit": "µg/mL"}, {"measurement": "Binding", "setting": "Albumin [7]", "result": "3 M of drug (M of BSA)-1"}, {"measurement": "Binding", "setting": "Rattus norvegicus [8]", "result": 90.7, "unit": "%"}, {"measurement": "Binding", "setting": "Homo sapiens [9]", "result": 94.9, "unit": "%"}, {"measurement": "Accumulation", "setting": "Mus musculus [10]", "result": 1.42, "unit": "µg/mL"}, {"measurement": "Ratio", "setting": "Mus musculus [11]", "result": 1.6}, {"measurement": "Binding", "setting": "Sus scrofa [12]", "result": 94.8, "unit": "%"}, {"measurement": "Binding", "setting": "Homo sapiens [13]", "result": "95.3% and 96.9%"}, {"measurement": "Accumulation", "setting": "Mus musculus [14]", "result": 56.9, "unit": "µg/g"}, {"measurement": "Accumulation", "setting": "Mus musculus [15]", "result": 69.6, "unit": "µg/g"}, {"measurement": "Binding", "setting": "Homo sapiens [16]", "result": 96.6, "unit": "%"}, {"measurement": "Binding", "setting": "Mus musculus [17]", "result": 0.98, "unit": "µg/g"}, {"measurement": "Accumulation", "setting": "Mus musculus [18]", "result": 0.561, "unit": "µg/mL"}, {"measurement": "Binding", "setting": "Homo sapiens [19]", "result": 96.8, "unit": "%"}, {"measurement": "Ratio", "setting": "Mus musculus [20]", "result": 2.6}, {"measurement": "Binding", "setting": "Sus scrofa [21]", "result": 86.8, "unit": "%"}, {"measurement": "Accumulation", "setting": "Mus musculus [22]", "result": 57.3, "unit": "µg/g"}, {"measurement": "Binding", "setting": "Homo sapiens [23]", "result": 94.9, "unit": "%"}, {"measurement": "Amount", "setting": "Mus musculus [24]", "result": 0.245, "unit": "%"}, {"measurement": "Amount", "setting": "Mus musculus [25]", "result": 0.107, "unit": "%"}, {"measurement": "Binding", "setting": "Sus scrofa [26]", "result": 93.5, "unit": "%"}, {"measurement": "Binding", "setting": "Albumin [27]", "result": 4848, "unit": "dpm mg-1"}, {"measurement": "Amount", "setting": "Mus musculus [28]", "result": 0.065, "unit": "%"}, {"measurement": "Binding", "setting": "Mus musculus [29]", "result": 0.94, "unit": "µg/g"}, {"measurement": "Binding", "setting": "Mus musculus [30]", "result": 2.88, "unit": "%"}, {"measurement": "Binding", "setting": "Rattus norvegicus [31]", "result": 89.1, "unit": "%"}, {"measurement": "Binding", "setting": "Albumin [32]", "result": 3850, "unit": "dpm mg-1"}, {"measurement": "Binding", "setting": "Homo sapiens [33]", "result": 97.8, "unit": "%"}, {"measurement": "Binding", "setting": "Mus musculus [34]", "result": 1.71, "unit": "%"}, {"measurement": "Ratio", "setting": "Mus musculus [35]", "result": 2.7}]}
